From ChEMBL document CHEMBL4011621, “A Novel Series of Highly Potent Small Molecule Inhibitors of Rhinovirus Replication” (J Med Chem, 2017)
The source made the active and inactive calls. The rule behind the calls is not given here.

What was measured:
rhinovirus B14 [1] = test: Antiviral activity against Human rhinovirus B14 infected in H1HeLa cells assessed as decrease in viral dsRNA at 6 times EC50 treated every 1 hr for 9 hrs after infection by DAPI staining based immunofluorescence assay; type: functional, cell-based
In short: (§1)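 Cells were infected with hRV type 14 or type 16 at MOI 1. Compound was given 1 h before infection, at infection (0 h), or at later hourly time points. At 9 h post-infection, cells were fixed in ice-cold methanol–acetone 3:1 and stained with anti-dsRNA antibody (J2), an Alexa Fluor 488 anti-mouse secondary and DAPI, then imaged. Infected-cell count over total nuclei was expressed as % of untreated virus control; mean ± SD, three experiments.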

rhinovirus B14 [2] = test: Antiviral activity against Human rhinovirus B14 infected in human H1HeLa cells assessed as protection against virus induced cytopathic effect after 3 days by MTT assay; type: functional, cell-based; settings: Rhinovirus B, H1-HeLa, 72 h
rhinovirus A21 = test: Antiviral activity against Human rhinovirus A21 infected in human H1HeLa cells assessed as protection against virus induced cytopathic effect after 3 days by MTT assay; type: functional, cell-based; settings: Rhinovirus A, H1-HeLa, 72 h
In short: (§2)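 CPE-reduction assay in H1HeLa cells plated 2 d before. Equal volumes of virus and compound were added and held at 33 °C for 3 d under CO2. Supernatant was removed, then MTT was added for 1 h at 37 °C. Formazan was dissolved and read at 540 nm against a 690 nm reference. Survival was scaled between uninfected untreated wells (100%) and virus-only wells (0%); mean ± SD, three experiments.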

[3] = Cytotoxicity against human H1HeLa cells assessed as decrease in cell viability after 3 days by MTT assay; type: cell-based, H1-HeLa
[4] = Antiviral activity against Human rhinovirus A71 infected in human H1HeLa cells assessed as protection against virus induced cytopathic effect after 3 days by MTT assay; type: functional, cell-based; settings: Rhinovirus A, H1-HeLa, 72 h; in short: as §2
[5] = Selectivity index, ratio of CC50 for human H1HeLa cells to EC50 for Human rhinovirus B14 infected in human H1HeLa cells; type: toxicity, cell-based; settings: read-out: Ratio CC50/EC50
In short: (§3)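 H1HeLa cells plated 2 d ahead; virus plus compound (equal volumes) incubated 33 °C, 3 d, CO2. MTT 1 h at 37 °C, A540/A690. Survival scaled between uninfected untreated (100%) and virus-only (0%) wells to give EC50. CC50 = 50% cell death by MTT in H1HeLa. SI = CC50/EC50; at least three independent experiments.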

[6] = Selectivity index, ratio of CC50 for human H1HeLa cells to EC50 for Human rhinovirus A21 infected in human H1HeLa cells; type: toxicity, cell-based; settings: read-out: Ratio CC50/EC50; in short: as §3
[7] = Selectivity index, ratio of CC50 for human H1HeLa cells to EC50 for Human rhinovirus A71 infected in human H1HeLa cells; type: toxicity, cell-based; settings: read-out: Ratio CC50/EC50; in short: as §3
Poliovirus 3 = test: Antiviral activity against Human poliovirus 3 infected in human HeLa cells assessed as protection against virus induced cytopathic effect after 2 days by MTT assay; type: functional, cell-based; settings: Enterovirus C, 48 h
In short: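 HeLa cells; MTT-based CPE reduction. Virus and compound added in equal volumes, incubated 37 °C for 2 d in CO2. Supernatant removed, MTT 1 h at 37 °C, formazan dissolved, absorbance 540 nm (690 nm reference). Uninfected untreated wells = 100% survival, virus-only = 0%. EC50 = 50% inhibition; means ± SD, three experiments.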

[8] = Cytotoxicity aganist human HeLa cells assessed as decrease in cell viability after 2 days by MTT assay; type: cell-based
[9] = Selectivity index, ratio of CC50 for human HeLa cells to EC50 for human poliovirus 3 infected in human HeLa cells; type: toxicity, cell-based; settings: read-out: Ratio CC50/EC50
In short: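 SI = CC50/EC50 in HeLa cells. CC50 = 50% cell death by MTT. EC50 = 50% inhibition of PV3 CPE by MTT after 2 d at 37 °C, survival scaled to uninfected (100%) and virus-only (0%) wells. At least three independent experiments.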

rhinovirus A16 [10] = test: Antiviral activity against Human rhinovirus A16 infected in human H1HeLa cells assessed as protection against virus induced cytopathic effect after 3 days by MTT assay; type: functional, cell-based; settings: Rhinovirus A, H1-HeLa, 72 h; in short: as §2
rhinovirus B14 [11] = test: Antiviral activity against Human rhinovirus B14 infected in H1HeLa cells assessed as decrease in viral dsRNA at 6 times EC50 treated 1 hr prior to infection by DAPI staining based immunofluorescence assay; type: functional, cell-based; in short: as §1
rhinovirus B14 [12] = test: Antiviral activity against Human rhinovirus B14 infected in H1HeLa cells assessed as decrease in viral dsRNA at 6 times EC50 treated simultaneously with infection by DAPI staining based immunofluorescence assay; type: functional, cell-based; in short: as §1
rhinovirus A16 [13] = test: Antiviral activity against Human rhinovirus A16 infected in H1HeLa cells assessed as decrease in viral dsRNA at 6 times EC50 treated 1 hr prior to infection by DAPI staining based immunofluorescence assay; type: functional, cell-based; in short: as §1
rhinovirus A16 [14] = test: Antiviral activity against Human rhinovirus A16 infected in H1HeLa cells assessed as decrease in viral dsRNA at 6 times EC50 treated simultaneously with infection by DAPI staining based immunofluorescence assay; type: functional, cell-based; in short: as §1
rhinovirus B14 [15] = test: Antiviral activity against Human rhinovirus B14 harboring VP1 A150V/E276K double mutant infected in human HeLa Rh cells assessed as protection against virus induced cytopathic effect after 3 days by MTT assay; type: functional, cell-based
rhinovirus B14 [16] = test: Antiviral activity against Human rhinovirus B14 harboring VP1 C199Y mutant infected in human HeLa Rh cells assessed as protection against virus induced cytopathic effect after 3 days by MTT assay; type: functional, cell-based
[17] = Cytotoxicity against human HeLa Rh cells assessed as decrease in cell viability after 3 days by MTT assay; type: cell-based
rhinovirus A16 [18] = test: Antiviral activity against Human rhinovirus A16 infected in H1HeLa cells assessed as decrease in viral dsRNA at 6 times EC50 treated every 1 hr for 9 hrs after infection by DAPI staining based immunofluorescence assay; type: functional, cell-based; in short: as §1
rhinovirus B14 [19] = test: Antiviral activity against Human rhinovirus B14 infected in H1HeLa cells assessed as decrease in viral dsRNA at 6 times EC50 treated every 1 hr for 6 hrs after infection by DAPI staining based immunofluorescence assay; type: functional, cell-based; in short: as §1

Row | Structure (SMILES) | EC50 (rhinovirus B14 [2]) | EC50 (rhinovirus A21) | CC50 at 72 h [3] | EC50 [4] | selectivity ratio [5] | selectivity ratio [6] | selectivity ratio [7] | EC50 (Poliovirus 3) | CC50 at 48 h [8] | selectivity ratio [9] | further results
1 | Cc1cc(CCCOc2c(C)cc(-c3noc(C(F)(F)F)n3)cc2C)on1 [PLECONARIL] | 75 to 92 nM | 73 nM | 19700 nM | 9.4 nM | 210 | 270 | 2100 | 1400 nM | 25900 nM | 19 | Activity (rhinovirus B14 [1]): inactive; EC50 (rhinovirus A16 [10]): 350 nM; Activity (rhinovirus B14 [11]): Active; Activity (rhinovirus B14 [12]): Active; Activity (rhinovirus A16 [13]): Active; Activity (rhinovirus A16 [14]): Active; EC50 (rhinovirus B14 [15]): 1490 nM; EC50 (rhinovirus B14 [16]): 2310 nM; CC50 at 72 h [17]: > 10000 nM
2 | C#CC[C@@H](C(=O)N[C@H](/C=C/C(=O)OCC)C[C@@H]1CCNC1=O)n1cccc(NC(=O)c2cc(C)on2)c1=O [IMOCITRELVIR] | 45 nM |  |  |  |  |  |  |  |  |  | EC50 (rhinovirus B14 [15]): 49 nM; EC50 (rhinovirus B14 [16]): 56 nM; CC50 at 72 h [17]: > 3000 nM
3 | CCOC(=O)c1sc2cc(Oc3ccnc(C(=O)NC)c3)ccc2c1C#N | 82500 nM | 20700 nM | > 100000 nM | 540 nM | > 1.2 | > 4.8 | > 190 | 55400 nM | > 100000 nM | > 1.8 | 
4 | CCOC(=O)c1cc2ccc(Oc3ccnc(C(=O)NC)c3)cc2s1 | 24600 to 58400 nM | 1200 to 1300 nM | > 100000 nM | 19 nM | > 1.7 | > 77 | > 5300 | 64300 nM | > 100000 nM | > 1.6 | 
5 | CCOc1noc2cc(OCCC3CCN(c4ccc(C)nn4)CC3)ccc12 [VAPENDAVIR] |  |  |  |  |  |  |  |  |  |  | CC50 at 72 h [17]: 721000 nM
6 | CCOC(=O)c1ccc2ccc(Oc3ccnc(C(=O)NC)c3)cc2n1 | 56600 nM | 44300 nM | > 100000 nM | 1300 nM | > 1.8 | > 2.3 | > 77 | 1900 nM | > 100000 nM | > 53 | 
7 | CNC(=O)c1cc(Oc2ccc3c(C)c(C(=O)OC)sc3c2)ccn1 | 2000 nM | 250 nM | 10800 nM | 1600 nM | 5.4 | 43 | 6.8 | 87 nM | 15700 nM | 180 | 
8 | CNC(=O)c1cc(Oc2ccc3c(C)c(C(=O)OCC(C)C)sc3c2)ccn1 | 10100 nM | 1500 nM | 36600 nM | 380 nM | 3.6 | 24 | 96 | 2000 nM | 28200 nM | 14 | 
9 | CNC(=O)c1cc(Oc2ccc3ccc(C(=O)OC(C)C)cc3c2)ccn1 | 1800 nM | 480 nM | 13800 nM | 19 nM | 7.7 | 29 | 730 | 10 nM | 8700 nM | 870 | 
10 | CNC(=O)c1cc(Oc2ccc3c(C)c(C(=O)OC(C)C)sc3c2)ccn1 | 70 to 83 nM | 78 nM | 18100 nM | 15 nM | 220 | 230 | 1200 | 63 nM | 9600 nM | 150 | Activity (rhinovirus B14 [1]): inactive; EC50 (rhinovirus A16 [10]): 230 nM; Activity (rhinovirus B14 [11]): Active; Activity (rhinovirus B14 [12]): Active; Activity (rhinovirus A16 [13]): Active; Activity (rhinovirus A16 [14]): Active; Activity (rhinovirus A16 [18]): inactive; EC50 (rhinovirus B14 [15]): 264 nM; EC50 (rhinovirus B14 [16]): 2370 nM; CC50 at 72 h [17]: > 3000 nM
11 | CCOC(=O)c1cc2ccc(Oc3ccnc(C(=O)NC)c3)c(Cl)c2s1 | 12400 nM | 7700 nM | > 100000 nM | 200 nM | > 8.1 | > 13 | > 500 | 58700 nM | > 100000 nM | > 1.7 | 
12 | CCOC(=O)c1ccc2ccc(Oc3ccnc(C(=O)NC)c3)cc2c1 | 2100 nM | 270 nM | 20800 nM | 48 nM | 9.9 | 77 | 430 | 9.5 nM | 13200 nM | 1400 | 
13 | CNC(=O)c1cc(Oc2ccc3c(C)c(C(=O)OC(C)C)n(C)c3c2)ccn1 | 1900 nM | 130 nM | 11200 nM | 60 nM | 5.9 | 86 | 190 | 71 nM | 8500 nM | 120 | 
14 | CNC(=O)c1cc(Oc2ccc3cc(C(=O)OC(C)C)sc3c2)ccn1 | 1700 nM | 1500 nM | 45700 nM | 13 nM | 27 | 31 | 3500 | 6400 nM | 45000 nM | 7 | 
15 | CCOC(=O)/C=C/[C@H](C[C@@H]1CCNC1=O)NC(=O)[C@@H](CC(=O)[C@@H](NC(=O)c1cc(C)on1)C(C)C)Cc1ccc(F)cc1 [RUPINTRIVIR] |  |  |  |  |  |  |  |  |  |  | EC50 (rhinovirus A16 [10]): 30 nM; Activity (rhinovirus B14 [19]): Active
16 | CNC(=O)c1cc(Oc2ccc3ccc(C(=O)OC)cc3c2)ccn1 | 11000 nM | 2000 nM | 53500 nM | 1600 nM | 4.9 | 27 | 33 | 44 nM | 33800 nM | 770 | 
